Tests used:
[1] = Antioxidant activity of the compound assessed as inhibition of ABTS radicals after 20 mins by spectrophotometric analysis; format: functional
Outline: (§1)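 ABTS radical cation generated from ABTS and potassium persulfate in 0.1 M phosphate buffer pH 7.0, left 16 h in the dark at room temperature. Blank absorbance at 734 nm adjusted to about 1.0. Samples from 2 mM stocks in MeOH/phosphate buffer 1:1. A734 read at room temperature after exactly 20 min. %inhibition = (Ablank − Asample)/Ablank, mean of triplicates.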

[2] = Antioxidant activity of the compound assessed as inhibition of ABTS radicals at 9 uM after 20 mins by spectrophotometric analysis; format: functional; outline: as §1
[3] = Antioxidant activity of the compound assessed as inhibition of ABTS radicals at 17 uM after 20 mins by spectrophotometric analysis; format: functional; outline: as §1
[4] = Antioxidant activity of the compound assessed as inhibition of ABTS radicals at 33 uM after 20 mins by spectrophotometric analysis; format: functional
[5] = target: Glutamate receptor ionotropic, NMDA 2B (Rattus norvegicus) (UniProt Q00960); assay: Displacement of [3H]Ifenprodil from NMDA receptor GluN2B subunit in Wistar rat cerebral cortex at 0.1 uM; format: tissue-based
Glutamate receptor ionotropic, NMDA 2B (Rattus norvegicus), sequence (Q00960 27-1482 limits assumed): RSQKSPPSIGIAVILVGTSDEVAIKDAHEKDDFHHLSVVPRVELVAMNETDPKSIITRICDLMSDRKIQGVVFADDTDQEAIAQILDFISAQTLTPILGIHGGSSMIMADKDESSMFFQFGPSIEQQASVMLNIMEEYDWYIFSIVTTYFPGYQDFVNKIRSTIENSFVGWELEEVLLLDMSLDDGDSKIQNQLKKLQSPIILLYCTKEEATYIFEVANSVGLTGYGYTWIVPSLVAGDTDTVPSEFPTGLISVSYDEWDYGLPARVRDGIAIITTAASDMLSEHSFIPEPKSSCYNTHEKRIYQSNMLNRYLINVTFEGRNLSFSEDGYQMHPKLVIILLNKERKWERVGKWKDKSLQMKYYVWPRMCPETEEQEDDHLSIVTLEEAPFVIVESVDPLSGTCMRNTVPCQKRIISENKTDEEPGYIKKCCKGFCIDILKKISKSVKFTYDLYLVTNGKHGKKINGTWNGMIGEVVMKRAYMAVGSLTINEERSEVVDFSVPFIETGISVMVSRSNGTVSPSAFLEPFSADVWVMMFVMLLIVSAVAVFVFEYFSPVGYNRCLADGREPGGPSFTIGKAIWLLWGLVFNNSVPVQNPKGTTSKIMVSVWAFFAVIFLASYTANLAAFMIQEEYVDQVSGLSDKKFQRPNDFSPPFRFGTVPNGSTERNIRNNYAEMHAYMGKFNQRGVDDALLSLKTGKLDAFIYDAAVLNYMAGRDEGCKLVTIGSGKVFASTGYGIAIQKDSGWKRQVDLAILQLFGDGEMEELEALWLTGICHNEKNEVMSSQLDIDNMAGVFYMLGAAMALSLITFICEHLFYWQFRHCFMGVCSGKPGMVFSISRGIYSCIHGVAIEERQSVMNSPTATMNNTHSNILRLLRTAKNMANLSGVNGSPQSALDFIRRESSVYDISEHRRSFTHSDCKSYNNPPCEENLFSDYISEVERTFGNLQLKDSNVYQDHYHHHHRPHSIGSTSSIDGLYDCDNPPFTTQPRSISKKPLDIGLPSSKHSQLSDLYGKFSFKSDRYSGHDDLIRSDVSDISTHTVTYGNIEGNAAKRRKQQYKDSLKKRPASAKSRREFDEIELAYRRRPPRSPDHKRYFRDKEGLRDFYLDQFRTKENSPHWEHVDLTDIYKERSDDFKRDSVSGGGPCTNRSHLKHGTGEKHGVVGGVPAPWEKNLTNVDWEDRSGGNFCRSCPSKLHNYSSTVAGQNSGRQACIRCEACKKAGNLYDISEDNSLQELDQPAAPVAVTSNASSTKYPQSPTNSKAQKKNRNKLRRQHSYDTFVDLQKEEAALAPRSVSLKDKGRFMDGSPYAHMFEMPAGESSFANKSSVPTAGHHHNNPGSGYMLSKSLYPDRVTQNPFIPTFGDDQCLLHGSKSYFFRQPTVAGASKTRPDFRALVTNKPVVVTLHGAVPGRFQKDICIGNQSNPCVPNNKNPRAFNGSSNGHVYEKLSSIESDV

[6] = target: Glutamate receptor ionotropic, NMDA 2B (Rattus norvegicus, UniProt Q00960); assay: Displacement of [3H]Ifenprodil from NMDA receptor GluN2B subunit in Wistar rat cerebral cortex; format: tissue-based
Glutamate receptor ionotropic, NMDA 2B (Rattus norvegicus, UniProt Q00960), sequence (Q00960 whole entry): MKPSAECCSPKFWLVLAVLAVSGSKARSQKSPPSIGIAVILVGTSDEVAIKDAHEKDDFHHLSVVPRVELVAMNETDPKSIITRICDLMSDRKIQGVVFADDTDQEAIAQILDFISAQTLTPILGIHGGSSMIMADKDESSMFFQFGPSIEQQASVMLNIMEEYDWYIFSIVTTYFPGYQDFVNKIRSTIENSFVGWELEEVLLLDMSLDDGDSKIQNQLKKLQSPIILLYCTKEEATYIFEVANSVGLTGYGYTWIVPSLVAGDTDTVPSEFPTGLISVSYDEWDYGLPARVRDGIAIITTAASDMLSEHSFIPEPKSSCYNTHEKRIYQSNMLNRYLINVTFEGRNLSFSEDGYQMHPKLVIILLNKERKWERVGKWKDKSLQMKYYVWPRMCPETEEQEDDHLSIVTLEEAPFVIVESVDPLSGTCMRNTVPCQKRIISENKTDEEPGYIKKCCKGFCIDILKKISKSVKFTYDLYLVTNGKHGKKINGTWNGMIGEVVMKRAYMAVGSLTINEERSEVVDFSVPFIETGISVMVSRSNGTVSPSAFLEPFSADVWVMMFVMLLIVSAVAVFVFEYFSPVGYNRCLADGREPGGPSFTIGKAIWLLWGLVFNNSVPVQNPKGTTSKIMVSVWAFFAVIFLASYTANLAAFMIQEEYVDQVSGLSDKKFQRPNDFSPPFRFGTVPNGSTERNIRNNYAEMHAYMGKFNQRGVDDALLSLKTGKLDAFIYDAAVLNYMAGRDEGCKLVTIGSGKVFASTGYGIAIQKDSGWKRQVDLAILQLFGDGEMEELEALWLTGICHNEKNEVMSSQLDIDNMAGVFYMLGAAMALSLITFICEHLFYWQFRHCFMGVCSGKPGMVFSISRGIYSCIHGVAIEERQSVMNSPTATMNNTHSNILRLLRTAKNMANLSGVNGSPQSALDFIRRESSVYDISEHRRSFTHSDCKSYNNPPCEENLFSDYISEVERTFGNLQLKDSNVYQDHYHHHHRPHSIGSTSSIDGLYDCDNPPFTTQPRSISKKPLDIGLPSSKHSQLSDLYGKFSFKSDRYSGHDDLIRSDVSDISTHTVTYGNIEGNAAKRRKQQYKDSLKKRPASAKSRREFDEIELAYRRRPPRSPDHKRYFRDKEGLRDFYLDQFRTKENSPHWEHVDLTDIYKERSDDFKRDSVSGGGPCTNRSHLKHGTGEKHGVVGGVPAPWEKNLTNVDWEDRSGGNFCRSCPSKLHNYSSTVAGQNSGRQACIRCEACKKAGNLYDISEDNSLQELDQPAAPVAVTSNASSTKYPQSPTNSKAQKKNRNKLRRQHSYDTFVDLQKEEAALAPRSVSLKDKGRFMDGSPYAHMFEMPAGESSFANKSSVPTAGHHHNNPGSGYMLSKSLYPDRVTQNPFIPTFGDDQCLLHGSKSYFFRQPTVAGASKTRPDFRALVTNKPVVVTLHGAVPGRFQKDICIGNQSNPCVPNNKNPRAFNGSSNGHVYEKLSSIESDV

Mus musculus [7] = assay: Anticonvulsant activity in ip dosed sound-induced DBA/2 mouse seizure model assessed as tonus phase latency; format: functional; conditions: DBA/2, ip
Outline: (§2)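 DBA/2 mice (8–12 g, 22–25 days old, either sex), groups of 10. Compound given ip at 0.1 mL/10 g in 50% DMSO/50% saline; vehicle controls. Auditory stimulus (12–16 kHz, 109 dB) applied 30 min later for 60 s or until tonic extension, after 60 s habituation. Latency to and incidence of seizure phases scored; Fisher's exact test. ED50 by Litchfield–Wilcoxon.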

Mus musculus [8] = assay: Anticonvulsant activity in ip dosed sound-induced DBA/2 mouse seizure model assessed as clonus phase latency; format: functional; conditions: DBA/2, ip; outline: as §2
[9] = target: Glutamate receptor ionotropic, NMDA 2B (Mus musculus) (UniProt Q01097); assay: Antagonist activity at NMDA receptor GluN2B subunit in FVB mouse CA1 pyramidal neurons assessed as reversible reduction of excitatory post synaptic current amplitude at 50 nM at holding potential of -60 mV measured for 5 mins by patch clamp technique in presence of Mg2+free ACSF relative to control; format: cell-based; parameters: scale not given: the % may be the effect or the level left; conditions: Pyramidal neuron
Outline: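 Whole-cell recordings of NMDA receptor-mediated EPSCs in mouse hippocampal slices, with glycine (10 µM) and bicuculline (5 µM) in the bath. Compound applied for 5 min, then washed out. EPSC amplitude taken as peak minus baseline and measured over 5 min in control and in drug for each neuron. Expressed as % of control, n = 4; unpaired Student's t test.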

[10] = target: Glutamate receptor ionotropic, NMDA 2B (Rattus norvegicus) (UniProt Q00960); assay: Displacement of [3H]Ifenprodil from NMDA receptor GluN2B subunit in Wistar rat cerebral cortex at 10 uM; format: tissue-based
[11] = target: Glutamate receptor ionotropic, NMDA 2B (Homo sapiens, UniProt Q05586+Q13224); assay: Inhibition of NMDA receptor GluN2B subunit (unknown origin)
Glutamate receptor ionotropic, NMDA 2B (Homo sapiens, UniProt Q05586+Q13224), sequence (Q13224 whole entry, one chain of several): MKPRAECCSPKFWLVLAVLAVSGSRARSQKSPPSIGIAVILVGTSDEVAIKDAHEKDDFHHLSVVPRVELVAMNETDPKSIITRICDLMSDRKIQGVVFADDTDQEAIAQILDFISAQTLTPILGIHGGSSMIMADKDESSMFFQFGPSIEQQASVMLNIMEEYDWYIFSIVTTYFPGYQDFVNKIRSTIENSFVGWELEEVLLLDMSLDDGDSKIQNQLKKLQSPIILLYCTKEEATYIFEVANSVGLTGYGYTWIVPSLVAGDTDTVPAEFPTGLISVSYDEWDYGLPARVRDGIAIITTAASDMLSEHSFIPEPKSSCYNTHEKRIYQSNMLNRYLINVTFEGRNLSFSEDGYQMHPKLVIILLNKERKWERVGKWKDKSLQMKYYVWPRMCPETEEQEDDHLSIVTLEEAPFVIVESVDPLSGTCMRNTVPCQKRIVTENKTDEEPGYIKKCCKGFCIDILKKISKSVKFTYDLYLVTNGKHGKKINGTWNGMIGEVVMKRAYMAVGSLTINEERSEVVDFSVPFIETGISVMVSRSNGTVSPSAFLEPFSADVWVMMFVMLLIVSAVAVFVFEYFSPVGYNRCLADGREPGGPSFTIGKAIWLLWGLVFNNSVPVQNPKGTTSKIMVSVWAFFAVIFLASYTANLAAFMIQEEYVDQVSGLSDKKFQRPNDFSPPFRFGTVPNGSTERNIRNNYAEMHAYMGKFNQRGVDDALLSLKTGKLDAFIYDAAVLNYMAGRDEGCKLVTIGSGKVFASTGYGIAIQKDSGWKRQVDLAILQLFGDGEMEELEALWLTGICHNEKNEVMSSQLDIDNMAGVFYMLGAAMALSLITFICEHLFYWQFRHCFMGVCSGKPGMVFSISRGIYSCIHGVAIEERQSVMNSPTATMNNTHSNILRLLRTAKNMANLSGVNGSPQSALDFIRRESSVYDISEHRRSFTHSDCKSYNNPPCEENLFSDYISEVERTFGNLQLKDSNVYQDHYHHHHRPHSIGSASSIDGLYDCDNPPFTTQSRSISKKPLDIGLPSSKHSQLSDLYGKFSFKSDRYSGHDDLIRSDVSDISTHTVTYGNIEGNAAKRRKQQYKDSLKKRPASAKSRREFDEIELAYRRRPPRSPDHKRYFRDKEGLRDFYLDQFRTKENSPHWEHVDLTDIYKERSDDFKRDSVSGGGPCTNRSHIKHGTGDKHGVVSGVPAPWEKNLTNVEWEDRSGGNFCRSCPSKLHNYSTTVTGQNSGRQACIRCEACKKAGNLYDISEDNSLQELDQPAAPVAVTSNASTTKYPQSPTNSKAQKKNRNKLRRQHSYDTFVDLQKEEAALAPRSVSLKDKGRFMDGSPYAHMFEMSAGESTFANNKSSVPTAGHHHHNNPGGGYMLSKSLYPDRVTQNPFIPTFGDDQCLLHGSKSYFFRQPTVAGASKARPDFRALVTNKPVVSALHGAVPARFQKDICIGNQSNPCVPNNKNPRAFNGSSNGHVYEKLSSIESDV

Which results are given for `O=C(O)c1cc(O)c(O)c(O)c1`?
inhibition [1]: Dose-dependent effect; inhibition [2]: 61.6%; inhibition [3]: > 94.1%; inhibition [4]: > 93.9%

For `c1ccc2[nH]ccc2c1`, which inhibition [1] is on record?
Its inhibition is “Dose-dependent effect”.

What about the inhibition [4] of the same molecule?
Its inhibition is 25.6%.

With `O=C(C(=O)N1CCC(Cc2ccc(F)cc2)CC1)c1c[nH]c2cc(O)c(O)cc12` as the molecule, how does the inhibition [5] read?
Its inhibition is 38%.

With `O=C(CN1CCC(Cc2ccc(F)cc2)CC1)c1c[nH]c2cc(O)c(O)cc12` as the molecule, how does the IC50 [6] read?
The IC50 was 0.03 µM.

And the inhibition [5]?
The inhibition was 84%.

Which results are given for `O=C(C(=O)N1CCC(Cc2ccc(F)cc2)CC1)c1c[nH]c2cc(O)ccc12`?
IC50 [6]: 0.02 µM; inhibition [5]: 61%

For `O=C(CN1CCC(Cc2ccc(F)cc2)CC1)c1c[nH]c2cc(O)ccc12`, which IC50 [6] is on record?
Its IC50 is 0.0091 µM.

And the inhibition [5]?
The inhibition was 82%.

What does the source list for `Oc1cc2cc[nH]c2cc1O`?
inhibition [1]: Dose-dependent effect; inhibition [2]: 54.4%; inhibition [3]: > 84.4%

What does the source list for `Oc1ccc2cc[nH]c2c1`?
inhibition [1]: Dose-dependent effect; inhibition [2]: 83%; inhibition [4]: > 89.8%

For `Nc1ccc2c(C(=O)CN3CCC(Cc4ccc(F)cc4)CC3)c[nH]c2c1`, which inhibition [5] is on record?
Its inhibition is 12%.

For `O=C(CN1CCC(Cc2ccccc2)CC1)c1c[nH]c2cc(O)c(O)cc12`, which ED50 (Mus musculus [7]) is on record?
Its ED50 is 76.7 µmol/kg.

And the ED50 (Mus musculus [8])?
The ED50 was 89.4 µmol/kg.

What about the Activity [9] of the same molecule?
The Activity was 57%.

What about the IC50 [6] of the same molecule?
Its IC50 is 0.0055 µM.

What about the inhibition [5] of the same molecule?
Its inhibition is 91%.

Which results are given for `Oc1ccc2[nH]ccc2c1`?
inhibition [1]: Dose-dependent effect; inhibition [2]: 79.8%; inhibition [4]: > 90.1%

For `COc1ccc2c(C(=O)CN3CCC(Cc4ccc(F)cc4)CC3)c[nH]c2c1`, which inhibition [10] is on record?
The inhibition was 82%.

Which IC50 [6] does the source give for `CS(=O)(=O)Nc1ccc2c(C(=O)CN3CCC(Cc4ccc(F)cc4)CC3)c[nH]c2c1` here?
Its IC50 is 0.0094 µM.

What about the inhibition [5] of the same molecule?
Its inhibition is 81%.

For `COc1cc2[nH]cc(C(=O)CN3CCC(Cc4ccccc4)CC3)c2cc1OC`, which inhibition [5] is on record?
The inhibition was 1%.

For `Nc1ccc2[nH]cc(C(=O)CN3CCC(Cc4ccc(F)cc4)CC3)c2c1`, which inhibition [5] is on record?
Its inhibition is 33%.

For `O=C(C(=O)N1CCC(Cc2ccc(F)cc2)CC1)c1c[nH]c2ccc(O)cc12`, which inhibition [5] is on record?
Its inhibition is 11%.

For `O=C(CN1CCC(Cc2ccccc2)CC1)c1c[nH]c2ccccc12`, which IC50 [11] is on record?
The IC50 was 0.769 µM.

For `COc1ccc2[nH]cc(C(=O)CN3CCC(Cc4ccc(F)cc4)CC3)c2c1`, which inhibition [10] is on record?
The inhibition was 73%.

Which inhibition [5] does the source give for `CS(=O)(=O)Nc1ccc2[nH]cc(C(=O)CN3CCC(Cc4ccc(F)cc4)CC3)c2c1` here?
Its inhibition is 10%.

For `O=C(C(=O)N1CCC(Cc2ccccc2)CC1)c1c[nH]c2cc(O)c(O)cc12`, which inhibition [5] is on record?
The inhibition was 40%.

Which results are given for `CS(=O)(=O)Nc1ccc2c(C(=O)C(=O)N3CCC(Cc4ccc(F)cc4)CC3)c[nH]c2c1`?
IC50 [6]: 0.018 µM; inhibition [5]: 67%

Which inhibition [5] does the source give for `COc1ccc2c(C(=O)C(=O)N3CCC(Cc4ccc(F)cc4)CC3)c[nH]c2c1` here?
Its inhibition is 27%.

With `COc1cc2[nH]cc(C(=O)C(=O)N3CCC(Cc4ccccc4)CC3)c2cc1OC` as the molecule, how does the inhibition [10] read?
The inhibition was 9%.

With `COc1ccc2[nH]cc(C(=O)C(=O)N3CCC(Cc4ccc(F)cc4)CC3)c2c1` as the molecule, how does the inhibition [10] read?
Its inhibition is 35%.

Which inhibition [1] does the source give for `O=C(O)/C=C/c1ccc(O)c(O)c1` here?
The inhibition was “Dose-dependent effect”.

And the inhibition [3]?
Its inhibition is 71.5%.

What about the inhibition [4] of the same molecule?
The inhibition was > 93.4%.

For `O=C(CN1CCC(Cc2ccc(F)cc2)CC1)c1c[nH]c2ccc(O)cc12`, which IC50 [6] is on record?
Its IC50 is 0.051 µM.

And the inhibition [5]?
Its inhibition is 60%.

Which inhibition [5] does the source give for `CS(=O)(=O)Nc1ccc2[nH]cc(C(=O)C(=O)N3CCC(Cc4ccc(F)cc4)CC3)c2c1` here?
The inhibition was 4%.

From ChEMBL document CHEMBL3102802, “Synthesis, modelling and biological characterization of 3-substituted-1H-indoles as ligands of GluN2B-containing N-methyl-d-aspartate receptors” (Bioorg Med Chem, 2014)
